Converted amounts (≈) assume the structure as drawn. The source made the active and inactive calls. The calls are words filed in the database; no cut-off is given here.
Columns and labels:
[1] = Apparent permeability across apical to basolateral side in MDCK cells; format: ADME, cell-based, Canis lupus familiaris; conditions: dog
Method in brief: (§1)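 Bidirectional permeability measured across MDCK cell monolayers, reported as apparent permeability (Papp) in cm/s for each direction.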

[2] = biological target: T1, Transitional endoplasmic reticulum ATPase (Homo sapiens, UniProt P55072); experiment: Inhibition of recombinant human full length Avi-tagged p97 (1 to 806 residues) expressed in Escherichia coli Rosetta 2(DE3) using 20 uM ATP as substrate incubated for 90 mins by ADP-glo assay
Method in brief: (§2)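 ADP-Glo luminescent detection of ADP formed by wild-type p97 ATPase. Enzyme was 20 nM WT p97 (indole amide series) or 10 nM (pyridine indole amide series), with ATP at 20 or 100 μM. n is the number of independent replicates, each run in duplicate or triplicate.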
Target sequence in this assay (P55072 whole entry, the tested form may be a part): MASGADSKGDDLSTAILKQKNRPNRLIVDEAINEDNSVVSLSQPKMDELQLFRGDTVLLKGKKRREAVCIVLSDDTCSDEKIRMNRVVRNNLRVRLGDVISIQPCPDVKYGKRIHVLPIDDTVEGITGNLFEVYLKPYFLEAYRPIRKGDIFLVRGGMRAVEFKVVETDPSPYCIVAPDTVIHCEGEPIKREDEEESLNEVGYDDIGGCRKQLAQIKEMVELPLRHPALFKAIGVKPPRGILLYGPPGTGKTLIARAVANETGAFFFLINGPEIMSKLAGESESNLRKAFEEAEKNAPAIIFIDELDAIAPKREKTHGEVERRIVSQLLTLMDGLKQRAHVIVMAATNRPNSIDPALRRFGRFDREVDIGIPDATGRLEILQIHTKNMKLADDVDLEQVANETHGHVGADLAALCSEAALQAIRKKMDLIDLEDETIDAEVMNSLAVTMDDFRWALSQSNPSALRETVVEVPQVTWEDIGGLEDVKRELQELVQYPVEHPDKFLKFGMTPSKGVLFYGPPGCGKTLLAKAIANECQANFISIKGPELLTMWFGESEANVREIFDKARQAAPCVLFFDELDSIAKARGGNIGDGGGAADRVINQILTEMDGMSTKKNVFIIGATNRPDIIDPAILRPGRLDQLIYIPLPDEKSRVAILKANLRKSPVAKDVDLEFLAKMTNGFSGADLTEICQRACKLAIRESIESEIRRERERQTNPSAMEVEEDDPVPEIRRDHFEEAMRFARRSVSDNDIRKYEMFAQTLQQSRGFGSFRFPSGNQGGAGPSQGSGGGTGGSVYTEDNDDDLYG

[3] = biological target: T1, Transitional endoplasmic reticulum ATPase; experiment: Inhibition of recombinant human full length Avi-tagged p97 (1 to 806 residues) expressed in Escherichia coli Rosetta 2(DE3) using 100 uM ATP as substrate incubated for 90 mins by ADP-glo assay; method in brief: as §2
Target sequence in this assay (P55072 whole entry, the tested form may be a part): as above

[4] = biological target: T1, Transitional endoplasmic reticulum ATPase; experiment: Uncompetitive inhibition of recombinant human full length Avi-tagged p97 (1 to 806 residues) expressed in Escherichia coli Rosetta 2(DE3) using 20 uM ATP as substrate incubated for 90 mins by ADP-glo assay based Michaelis-Menten plot analysis
Method in brief: (§3)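 ATP-dependence of inhibition assessed by determining IC50 at three ATP levels (5, 20 and 100 μM) in the ADP-Glo p97 ATPase assay. Inhibition mode was assigned from the shift in IC50 with increasing ATP.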
Target sequence in this assay (P55072 whole entry, the tested form may be a part): as above

[5] = Metabolic stability in human microsomes assessed as half life; format: ADME, Microsome
[6] = Aqueous solubility of compound at pH 7; format: physicochemical; conditions: buffer
Method in brief: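 Aqueous solubility determined in PBS at pH 7.4.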

[7] = biological target: T1, Transitional endoplasmic reticulum ATPase; experiment: Competitive inhibition of recombinant human full length Avi-tagged p97 (1 to 806 residues) expressed in Escherichia coli Rosetta 2(DE3) using 20 uM ATP as substrate incubated for 90 mins by ADP-glo assay based Michaelis-Menten plot analysis
Target sequence in this assay (P55072 whole entry, the tested form may be a part): as above

[8] = Apparent permeability across basolateral to apical side in MDCK cells; format: ADME, cell-based, Canis lupus familiaris; conditions: dog; method in brief: as §1
[9] = Metabolic stability in mouse microsomes assessed as half life; format: ADME, Microsome
[10] = biological target: T1, Transitional endoplasmic reticulum ATPase; experiment: Inhibition of recombinant human full length Avi-tagged p97 (1 to 806 residues) expressed in Escherichia coli Rosetta 2(DE3) using 5 uM ATP as substrate incubated for 90 mins by ADP-glo assay; method in brief: as §3
Target sequence in this assay (P55072 whole entry, the tested form may be a part): as above

[11] = biological target: T1, Transitional endoplasmic reticulum ATPase; experiment: Binding affinity to recombinant human full length Avi-tagged p97 (1 to 806 residues) expressed in Escherichia coli Rosetta 2(DE3) assessed as binding constant by SPR analysis
Target sequence in this assay (P55072 2-806 limits assumed): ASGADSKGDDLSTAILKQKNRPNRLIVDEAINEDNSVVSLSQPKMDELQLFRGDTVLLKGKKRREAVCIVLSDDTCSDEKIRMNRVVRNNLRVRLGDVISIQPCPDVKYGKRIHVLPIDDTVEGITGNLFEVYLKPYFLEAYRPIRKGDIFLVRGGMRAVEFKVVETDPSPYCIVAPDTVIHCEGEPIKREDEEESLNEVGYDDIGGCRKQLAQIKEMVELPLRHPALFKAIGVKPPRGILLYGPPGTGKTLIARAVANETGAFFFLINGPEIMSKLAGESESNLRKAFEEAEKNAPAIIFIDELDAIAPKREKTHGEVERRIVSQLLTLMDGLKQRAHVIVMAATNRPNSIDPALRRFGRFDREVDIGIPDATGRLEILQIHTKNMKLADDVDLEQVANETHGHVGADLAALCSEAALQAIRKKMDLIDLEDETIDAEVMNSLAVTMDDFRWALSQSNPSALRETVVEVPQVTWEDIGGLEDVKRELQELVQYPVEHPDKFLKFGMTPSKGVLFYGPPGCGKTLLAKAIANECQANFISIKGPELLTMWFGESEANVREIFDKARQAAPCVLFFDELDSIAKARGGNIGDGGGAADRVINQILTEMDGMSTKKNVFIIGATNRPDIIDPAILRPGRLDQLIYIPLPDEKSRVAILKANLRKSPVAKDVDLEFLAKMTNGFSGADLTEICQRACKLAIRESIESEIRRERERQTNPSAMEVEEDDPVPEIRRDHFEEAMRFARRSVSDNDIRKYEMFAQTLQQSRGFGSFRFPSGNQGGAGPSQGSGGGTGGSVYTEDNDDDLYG

[12] = biological target: T1, Transitional endoplasmic reticulum ATPase; experiment: Binding affinity to recombinant human full length N-terminal Avi-tagged p97 ND1 domain (1 to 458 residues) expressed in Escherichia coli Rosetta 2(DE3) assessed as binding constant by SPR analysis
Target sequence in this assay (P55072 2-806 limits assumed): as above

[13] = biological target: T1, Transitional endoplasmic reticulum ATPase; experiment: Binding affinity to recombinant human full length C-terminal Avi-tagged p97 D2 domain (461 to 806 residues) expressed in Escherichia coli Rosetta 2(DE3) assessed as binding constant by SPR analysis
Target sequence in this assay (P55072 2-806 limits assumed): as above

## Cc1cc2cc(NC(=O)c3cccnc3N)ccc2[nH]1
[1]
  Papp A→B: 71 ×10⁻⁶ cm/s
[2]
  IC50: 2.6 µM
[3]
  IC50: 0.5 µM
[4]
  Ki: 0.74 µM
[5]
  half-life: > 60 min
[6]
  solubility: 330 µM (≈ 87.9 µg/mL)
[7]
  Ki: 3.5 µM
[8]
  Papp B→A: 46 ×10⁻⁶ cm/s
[9]
  half-life: 5 min

## Nc1nccnc1C(=O)Nc1ccc2[nH]ccc2c1
[2]
  IC50: > 50 µM

## Cc1cc2cc(NC(=O)c3nccnc3N)ccc2[nH]1
[2]
  IC50: 11.5 µM
[10]
  IC50: 26 µM
[3]
  IC50: 3.5 µM
[11]
  Kdiss: 9.1 µM
[12]
  Activity: inactive
[6]
  solubility: 56 µM (≈ 15 µg/mL)
[13]
  Activity: Active

## Cc1[nH]c2ccc(NC(=O)c3nccnc3N)cc2c1C
[2]
  IC50: > 50 µM

## CCc1cc2cc(NC(=O)c3nccnc3N)ccc2[nH]1
[3]
  IC50: 13 µM

## Cc1cc2cc(NC(=O)c3nccnc3N)ccc2n1C
[3]
  IC50: > 50 µM

## Cc1cc2cc(NC(=O)c3cnccn3)ccc2[nH]1
[2]
  IC50: > 50 µM

## Cc1cc2cc(NC(=O)c3ncccc3N)ccc2[nH]1
[2]
  IC50: > 50 µM

From ChEMBL document CHEMBL4715707, “Allosteric Indole Amide Inhibitors of p97: Identification of a Novel Probe of the Ubiquitin Pathway” (ACS Med Chem Lett, 2016)
